Data published in ChEMBL document CHEMBL3098128, “Design and synthesis of tamoxifen derivatives as a selective estrogen receptor down-regulator” (Bioorg Med Chem Lett, 2014).
Activity calls are given as the source filed them. No cut-off for these calls is given here.

Key:
MCF7 [1] = test: Upregulation of ERalpha protein levels in human MCF7 cells at 10 uM after 6 hrs by Western blot method; assay type: functional, cell-based
How it was run: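 MCF-7 human breast cancer cells exposed to 10 µM compound or DMSO vehicle for 6 h. Whole-cell protein extracted, and ERα protein level assessed by Western blotting against the DMSO-treated control.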

MCF7 [2] = test: Downregulation of ERalpha protein levels in human MCF7 cells at 10 uM after 6 hrs by Western blot method; assay type: functional, cell-based
How it was run: (§1)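 MCF-7 breast cancer cells were incubated with compound or DMSO vehicle for 6 h. Compound was given at 10 µM in single-dose comparisons, or at 1 to 30 µM in the dose series. Whole-cell protein was extracted and ERα protein level was assessed by Western blotting.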

[3] = target: T1, Estrogen receptor (Homo sapiens) (UniProt P03372); test: Antagonist activity at ERalpha in human MCF7 cells assessed as inhibition of E2-induced pS2 mRNA expression after 9 hrs by RT-PCR analysis; assay type: cell-based
T1 sequence (whole entry): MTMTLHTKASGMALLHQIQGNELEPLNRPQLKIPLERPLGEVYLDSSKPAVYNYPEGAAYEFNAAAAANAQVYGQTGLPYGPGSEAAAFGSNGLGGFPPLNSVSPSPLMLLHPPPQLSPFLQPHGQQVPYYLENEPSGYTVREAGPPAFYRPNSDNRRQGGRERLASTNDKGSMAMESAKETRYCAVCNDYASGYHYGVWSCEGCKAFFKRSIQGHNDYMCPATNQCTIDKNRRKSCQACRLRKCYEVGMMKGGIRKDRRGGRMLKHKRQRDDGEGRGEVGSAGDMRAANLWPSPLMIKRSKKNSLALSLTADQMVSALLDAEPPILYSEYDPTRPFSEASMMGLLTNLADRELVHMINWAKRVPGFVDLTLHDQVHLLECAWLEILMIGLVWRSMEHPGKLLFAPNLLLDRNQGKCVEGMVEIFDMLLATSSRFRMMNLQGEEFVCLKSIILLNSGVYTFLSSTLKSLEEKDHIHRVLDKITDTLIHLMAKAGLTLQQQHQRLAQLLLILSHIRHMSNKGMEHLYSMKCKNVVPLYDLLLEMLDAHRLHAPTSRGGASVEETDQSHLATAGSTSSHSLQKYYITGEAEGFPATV
How it was run: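 MCF-7 cells treated with compound across 0.1 to 10 µM, with or without 10 nM E2, for 9 h. Total RNA was extracted and reverse-transcribed. pS2 mRNA was quantified by real-time PCR.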

MCF7 [4] = test: Downregulation of ERalpha protein levels in human MCF7 cells at 10 uM after 6 hrs by Western blot method in presence of proteasome inhibitor MG132; assay type: functional, cell-based
MCF7 [5] = test: Downregulation of ERalpha protein levels in human MCF7 cells at 30 uM after 6 hrs by Western blot method; assay type: functional, cell-based; how it was run: as §1
MCF7 [6] = test: Downregulation of ERalpha protein levels in human MCF7 cells after 6 hrs by Western blot method; assay type: functional, cell-based; how it was run: as §1
MCF7 [7] = test: Downregulation of ERalpha protein levels in human MCF7 cells at 1 to 30 uM after 6 hrs by Western blot method; assay type: functional, cell-based; how it was run: as §1

For `CCC(=C(c1ccc(O)cc1)c1ccc(OCCN(C)C)cc1)c1ccccc1`, the Activity (MCF7 [1]) was “Active”.
In the case of `CCCCCCCCCCCCN(CCCCCCCCCCCC)CCOc1ccc(/C(=C(/CC)c2ccccc2)c2ccc(O)cc2)cc1`, the Activity (MCF7 [2]) is reported as “inactive”.
`CCCCCCCCCCCCNCCOc1ccc(/C(=C(/CC)c2ccccc2)c2ccc(O)cc2)cc1` was tested, and the inhibition [3] was “Dose-dependent effect”, the Activity (MCF7 [4]) was “inactive” and the Activity (MCF7 [5]) was “Active”. The Activity (MCF7 [6]) was “Dose-dependent effect” and the Activity (MCF7 [2]) was “Active”.
For `CCCCCCCCCCCCCCCCCCNCCOc1ccc(/C(=C(/CC)c2ccccc2)c2ccc(O)cc2)cc1`, the Activity (MCF7 [2]) was “inactive”.
In the case of `CCCCCCNCCOc1ccc(/C(=C(/CC)c2ccccc2)c2ccc(O)cc2)cc1`, the Activity (MCF7 [7]) is reported as “inactive” and the Activity (MCF7 [2]) is reported as “inactive”.
For `CCCCCCCCCCCCN(C)CCOc1ccc(/C(=C(/CC)c2ccccc2)c2ccc(O)cc2)cc1`, the Activity (MCF7 [2]) was “inactive”.
With `CC/C(=C(\c1ccc(O)cc1)c1ccc(OCCNC)cc1)c1ccccc1` the Activity (MCF7 [1]) was “Active”.
